Experimental data reported in BindingDB's records for doi:10.1021/jm0510629 (University of Houston, 2006).

How the values were obtained:
Integrase [1] = molecular target: T1, Integrase (Human immunodeficiency virus 1, UniProt Q7ZJM1); assay: Inhibition of 3'-processing activity of HIV1 integrase
Outline: (§1)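 Then 20 nM 5′-32P-labeled 21-mer oligonucleotide added for 1 h. Quenched with formamide loading dye. % inhibition from 19-mer (3′-processing) or strand transfer product fractions versus DNA-alone and DNA+IN controls. IC50 from log concentration versus % inhibition plot.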

Integrase [2] = molecular target: T1, Integrase; assay: Inhibition of strand transfer activity of HIV1 integrase; outline: as §1

T1 sequence (Q7ZJM1 whole entry): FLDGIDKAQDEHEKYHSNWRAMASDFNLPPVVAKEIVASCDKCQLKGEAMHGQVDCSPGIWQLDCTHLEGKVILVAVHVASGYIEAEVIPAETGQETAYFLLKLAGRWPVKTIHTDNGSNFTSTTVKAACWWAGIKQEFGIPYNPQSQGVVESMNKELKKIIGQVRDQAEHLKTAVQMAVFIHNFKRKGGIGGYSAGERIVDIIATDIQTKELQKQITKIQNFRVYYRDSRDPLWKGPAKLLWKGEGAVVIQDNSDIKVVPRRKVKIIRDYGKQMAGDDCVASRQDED

| IC50 (Integrase [1]) | IC50 (Integrase [2]) | SMILES |
| --- | --- | --- |
| > 1000 µM | > 1000 µM | COc1ccc(C2C(C(=O)c3ccc(F)cc3)C(=O)C(=O)N2CCN(C)C)cc1OC (configuration not stated) [5-(3,4-dimethoxyphenyl)-1-(2-(dimethylamino)ethyl)-4-(4-fluorobenzoyl)-3-hydroxy-1H-pyrrol-2(5H)-one] |
| > 100 µM | > 100 µM | CN(C)CCCN1C(=O)C(=O)C(C(=O)c2cccs2)C1c1cccs1 (configuration not stated) [1-(3-(dimethylamino)propyl)-3-hydroxy-5-(thiophen-2-yl)-4-(thiophene-2-carbonyl)-1H-pyrrol-2(5H)-one] |
| > 100 µM | > 100 µM | COc1ccc(C2C(C(=O)c3ccccc3)C(=O)C(=O)N2CCCO)cc1OC (configuration not stated) [4-benzoyl-5-(3,4-dimethoxyphenyl)-3-hydroxy-1-(3-hydroxypropyl)-1H-pyrrol-2(5H)-one] |
| > 1000 µM | > 1000 µM | Cc1ccc(C(=O)C2C(=O)C(=O)N(CCN(C)C)C2c2ccccc2F)cc1 (configuration not stated) [1-(2-(dimethylamino)ethyl)-5-(2-fluorophenyl)-3-hydroxy-4-(4-methylbenzoyl)-1H-pyrrol-2(5H)-one] |
| > 100 µM | > 100 µM | NCCCCCCNC(=O)c1c(O)c2ccccc2oc1=O [N-(6-aminohexyl)-4-hydroxy-2-oxo-2H-chromene-3-carboxamide] |
| > 1000 µM | > 1000 µM | O=C1C(=O)N(CCCN2CCOCC2)C(c2ccccc2F)C1C(=O)c1ccc(F)cc1 (configuration not stated) [4-(4-fluorobenzoyl)-5-(2-fluorophenyl)-3-hydroxy-1-(3-morpholinopropyl)-1H-pyrrol-2(5H)-one] |
